Test results: ChEMBL document CHEMBL4308847, “Discovery, Structure-Activity Relationship, and Biological Characterization of a Novel Series of 6-((1 H-Pyrazolo[4,3- b]pyridin-3-yl)amino)-benzo[ d]isothiazole-3-carboxamides as Positive Allosteric Modulators of the Metabotropic Glutamate Receptor 4 (mGlu4)” (J Med Chem, 2018)
Active and inactive are the calls of the source. The calls are words filed in the database; no cut-off is given here.

What was measured:
[1] = test system: Rattus norvegicus; assay: Reversal of haloperidol-induced catalepsy in Sprague-Dawley rat assessed as decrease in latency to remove forepaws from bar at 10 mg/kg, po administered 30 mins prior to test; type: functional, organism-based
Outline: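 Male Sprague-Dawley rats were randomized and given haloperidol 0.75 mg/kg i.p., then 60 min in home cage. Vehicle or compound (10 mg/kg) was given orally 30 min before catalepsy testing, N = 11–12 rats/group. Data analyzed by one-way ANOVA with Dunnett's test versus vehicle + haloperidol.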

[2] = molecular target: T1, Adenosine receptor A3 (Homo sapiens) (UniProt P0DMS8); assay: Displacement of [125I]AB-MECA from recombinant human A3 receptor at 10 uM after 120 mins by scintillation counting method relative to control
T1 sequence (whole entry): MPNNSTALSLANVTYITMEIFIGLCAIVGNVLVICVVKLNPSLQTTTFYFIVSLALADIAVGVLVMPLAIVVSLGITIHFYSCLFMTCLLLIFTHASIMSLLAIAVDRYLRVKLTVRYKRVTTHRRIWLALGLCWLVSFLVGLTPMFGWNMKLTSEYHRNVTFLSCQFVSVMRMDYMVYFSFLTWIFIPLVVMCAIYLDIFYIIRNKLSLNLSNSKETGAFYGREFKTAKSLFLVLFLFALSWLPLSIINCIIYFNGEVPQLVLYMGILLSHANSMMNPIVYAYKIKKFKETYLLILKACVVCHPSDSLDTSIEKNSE

[3] = Intrinsic clearance in human liver microsomes at 1 uM preincubated for 5 mins followed by NADPH addition measured up to 45 mins by LC-MS/MS analysis; type: ADME, Microsome; settings: read-out: CLH
Outline: (§1)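 Intrinsic and predicted hepatic clearance derived from liver microsome incubations.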

[4] = Plasma concentration in Sprague-Dawley rat model of haloperidol-induced catalepsy at 10 mg/kg, po; type: ADME, organism-based; settings: in vivo
Outline: (§2)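 Male Sprague-Dawley rats given haloperidol 0.75 mg/kg i.p., then returned to cages for 60 min. Compound 10 mg/kg was dosed orally 30 min before catalepsy testing. Plasma, brain and CSF were then assayed, and free levels reported.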

[5] = molecular target: Metabotropic glutamate receptor 3 (Rattus norvegicus) (UniProt P31422); assay: Allosteric modulation of rat mGlu3 receptor expressed in HEK cells co-expressing GIRK1/2 assessed as change in glutamate-induced thallium flux preincubated for 2.5 mins followed by glutamate addition by FluoZin-2-AM dye based fluorescence assay; type: cell-based
Outline: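 HEK cells expressing GIRK1/2 plus rat mGlu2, mGlu3, mGlu7 or mGlu8, plated at 15,000 cells/well. Thallium flux was read with a double addition: 10 μM compound, then 2.5 min later a full agonist concentration-response. The agonist was glutamate, or L-AP4 for mGlu7. A left shift of more than 2-fold counted as potentiation. A right shift of more than 2-fold, or a ≥75% drop in maximum response, counted as antagonism.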

[6] = Plasma concentration in rat administered as iv cassette dose; type: ADME, organism-based; settings: in vivo
Outline: (§3)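 Cassette dosing in male Sprague-Dawley rats (~300 g, n = 1 per experiment), with carotid artery and jugular vein catheters. Animals acclimated about one week with food and water ad libitum. Plasma (ng/mL) and brain (ng/g) levels were measured and Kp calculated.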

[7] = MRT in rat administered as iv cassette dose; type: ADME, organism-based; settings: in vivo
Outline: (§4)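 IV cassette in male Sprague-Dawley rats (~300 g, n = 1 per experiment), cannulated in carotid artery and jugular vein and acclimated about one week. Plasma clearance, Vss, t1/2 and MRT were derived.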

[8] = molecular target: Metabotropic glutamate receptor 4 (Homo sapiens, UniProt Q14833); assay: Positive allosteric modulation of human mGlu4 receptor expressed in CHO cells co-expressing Gqi5 assessed as increase in glutamate-induced calcium mobilization preincubated for 142 secs followed by EC20 glutamate addition and subsequent EC80 glutamate addition after 147 secs by Fluo-4-AM dye based fluorescence assay; type: functional, cell-based
Outline: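 CHO cells expressing human mGlu4 and Gqi5, plated at 30,000 cells/well and grown overnight at 37 °C, 5% CO2. Cells were loaded with 1 μM Fluo-4 AM for 45 min at 37 °C in HBSS/20 mM HEPES/2.5 mM probenecid. Compounds were run as 10-point, 1:3 dilution series. After 142 s, EC20 glutamate was added; 147 s later, EC80 glutamate. Fluorescence was normalized to the maximal glutamate response. EC50 and %Glu Max were fitted by four-parameter logistic, with maximum normalized to PHCCC.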

[9] = Intrinsic clearance in rat liver microsomes at 1 uM preincubated for 5 mins followed by NADPH addition measured up to 45 mins by LC-MS/MS analysis; type: ADME, Microsome; settings: read-out: CLH; outline: as §1
[10] = molecular target: Metabotropic glutamate receptor 4 (Rattus norvegicus) (UniProt P31423); assay: Positive allosteric modulation of rat mGlu4 receptor expressed in HEK cells co-expressing GIRK1/2 assessed as increase in glutamate-induced thallium flux preincubated for 140 secs followed by glutamate addition and measured after 2.5 mins by FluoZin-2-AM dye based fluorescence assay relative to control; type: cell-based
Outline: (§5)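 HEK cells co-expressing rat mGlu4 and GIRK1/2 were loaded for 1 h at room temperature with FluoZin-2 AM (330 nM final) in HBSS/20 mM HEPES pH 7.4. Compound was incubated 140 s, then thallium buffer with or without agonist was added. Reading continued for 2.5 min at room temperature. Potency was fitted by four-parameter logistic.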

[11] = molecular target: Cytochrome P450 2C9 (Homo sapiens, UniProt P11712); assay: Inhibition of CYP2C9 in human liver microsomes using diclofenac as substrate preincubated for 15 mins followed by substrate addition and measured after 8 mins by LC-MS/MS analysis; type: ADME
[12] = molecular target: Cytochrome P450 2D6 (Homo sapiens, UniProt P10635); assay: Inhibition of CYP2D6 in human liver microsomes using dextromethorphan as substrate preincubated for 15 mins followed by substrate addition and measured after 8 mins by LC-MS/MS analysis; type: ADME
[13] = Fraction unbound in human plasma after 4 hrs by equilibrium dialysis method; type: ADME, cell-free
[14] = Drug uptake in rat brain administered as iv cassette dose; type: ADME, organism-based; settings: in vivo; outline: as §3
[15] = Volume of distribution at steady state in rat administered as iv cassette dose; type: ADME, organism-based; settings: in vivo, read-out: Vdss; outline: as §4
[16] = Brain to plasma partition coefficient, Kp of the compound in rat administered as iv cassette dose; type: ADME, organism-based; settings: brain and plasma, read-out: Kp; outline: as §3
[17] = test system: P-gp; assay: Permeability from apical to basolateral side in MDCK cells harboring P-gp; type: ADME, cell-based, Canis lupus familiaris; settings: dog, MDCK-MDR1; read-out: permeability
[18] = molecular target: Metabotropic glutamate receptor 1 (Homo sapiens) (UniProt Q13255); assay: Allosteric modulation of human mGlu1 receptor assessed as change in glutamate-induced calcium mobilization at 10 uM preincubated for 2.5 mins followed by glutamate addition by Fluo-4-AM dye based fluorescence assay; type: functional
Outline: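 Human mGlu1 and rat mGlu5 tested by calcium mobilization with a double addition. 10 μM compound was added, then 2.5 min later a full glutamate concentration range. A left shift of more than 2-fold was scored as potentiation. A right shift of more than 2-fold, or a depression of the maximum response by at least 75%, was scored as antagonism.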

[19] = Drug uptake in brain of Sprague-Dawley rat model of haloperidol-induced catalepsy at 10 mg/kg, po; type: ADME, organism-based; settings: in vivo, read-out: Drug uptake; outline: as §2
[20] = molecular target: Metabotropic glutamate receptor 4 (Rattus norvegicus, UniProt P31423); assay: Positive allosteric modulation of rat mGlu4 receptor expressed in HEK cells co-expressing GIRK1/2 assessed as increase in glutamate-induced thallium flux preincubated for 140 secs followed by glutamate addition and measured after 2.5 mins by FluoZin-2-AM dye based fluorescence assay; type: cell-based; outline: as §5
Sequence of Metabotropic glutamate receptor 4 (Rattus norvegicus, UniProt P31423) (P31423 whole entry): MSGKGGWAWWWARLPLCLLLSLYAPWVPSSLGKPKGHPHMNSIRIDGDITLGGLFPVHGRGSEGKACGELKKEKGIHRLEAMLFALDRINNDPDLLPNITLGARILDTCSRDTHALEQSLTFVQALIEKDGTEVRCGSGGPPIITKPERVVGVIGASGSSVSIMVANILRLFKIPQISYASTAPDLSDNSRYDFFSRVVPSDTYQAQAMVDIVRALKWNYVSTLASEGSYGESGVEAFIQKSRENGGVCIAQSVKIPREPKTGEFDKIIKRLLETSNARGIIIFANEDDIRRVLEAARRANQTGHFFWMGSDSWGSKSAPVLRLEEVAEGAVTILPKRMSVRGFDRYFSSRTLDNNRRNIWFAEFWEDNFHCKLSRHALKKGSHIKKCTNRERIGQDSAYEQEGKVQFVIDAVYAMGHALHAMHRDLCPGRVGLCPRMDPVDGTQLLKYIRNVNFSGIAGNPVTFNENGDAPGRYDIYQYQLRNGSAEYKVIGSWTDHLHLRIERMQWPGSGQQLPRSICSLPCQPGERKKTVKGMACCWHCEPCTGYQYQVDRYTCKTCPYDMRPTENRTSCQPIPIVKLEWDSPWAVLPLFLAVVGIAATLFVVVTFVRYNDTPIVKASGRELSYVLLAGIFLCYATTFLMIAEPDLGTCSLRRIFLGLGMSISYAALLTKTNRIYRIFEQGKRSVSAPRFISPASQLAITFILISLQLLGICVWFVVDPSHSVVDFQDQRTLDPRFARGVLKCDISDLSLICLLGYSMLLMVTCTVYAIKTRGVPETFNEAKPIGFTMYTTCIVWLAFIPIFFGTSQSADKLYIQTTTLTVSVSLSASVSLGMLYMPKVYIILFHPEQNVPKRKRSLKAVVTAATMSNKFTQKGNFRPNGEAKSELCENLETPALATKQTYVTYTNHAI

Sequence of Metabotropic glutamate receptor 3 (Rattus norvegicus) (P31422 23-879 limits assumed): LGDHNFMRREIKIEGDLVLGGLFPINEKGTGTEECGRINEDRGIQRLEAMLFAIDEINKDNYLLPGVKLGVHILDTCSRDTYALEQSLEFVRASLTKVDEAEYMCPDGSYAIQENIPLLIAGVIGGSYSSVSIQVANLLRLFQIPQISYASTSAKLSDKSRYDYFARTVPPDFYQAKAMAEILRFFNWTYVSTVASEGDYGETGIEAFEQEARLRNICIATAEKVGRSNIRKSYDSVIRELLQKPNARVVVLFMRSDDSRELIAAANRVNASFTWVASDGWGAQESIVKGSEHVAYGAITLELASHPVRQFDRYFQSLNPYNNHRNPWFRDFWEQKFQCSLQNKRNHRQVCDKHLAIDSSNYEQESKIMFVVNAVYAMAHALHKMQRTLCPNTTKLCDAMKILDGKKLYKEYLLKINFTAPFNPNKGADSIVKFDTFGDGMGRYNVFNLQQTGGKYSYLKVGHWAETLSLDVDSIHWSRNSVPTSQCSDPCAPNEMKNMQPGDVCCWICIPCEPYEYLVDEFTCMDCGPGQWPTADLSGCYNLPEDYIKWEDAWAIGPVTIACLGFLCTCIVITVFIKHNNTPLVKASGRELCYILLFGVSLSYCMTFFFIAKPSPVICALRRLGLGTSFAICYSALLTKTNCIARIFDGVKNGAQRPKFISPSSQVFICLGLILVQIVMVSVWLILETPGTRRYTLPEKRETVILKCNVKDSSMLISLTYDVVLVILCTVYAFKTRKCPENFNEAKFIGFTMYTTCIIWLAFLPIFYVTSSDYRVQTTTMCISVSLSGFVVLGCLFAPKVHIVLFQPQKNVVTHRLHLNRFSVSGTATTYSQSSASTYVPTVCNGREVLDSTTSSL
Sequence of Metabotropic glutamate receptor 1 (Homo sapiens) (Q13255 19-1194 limits assumed): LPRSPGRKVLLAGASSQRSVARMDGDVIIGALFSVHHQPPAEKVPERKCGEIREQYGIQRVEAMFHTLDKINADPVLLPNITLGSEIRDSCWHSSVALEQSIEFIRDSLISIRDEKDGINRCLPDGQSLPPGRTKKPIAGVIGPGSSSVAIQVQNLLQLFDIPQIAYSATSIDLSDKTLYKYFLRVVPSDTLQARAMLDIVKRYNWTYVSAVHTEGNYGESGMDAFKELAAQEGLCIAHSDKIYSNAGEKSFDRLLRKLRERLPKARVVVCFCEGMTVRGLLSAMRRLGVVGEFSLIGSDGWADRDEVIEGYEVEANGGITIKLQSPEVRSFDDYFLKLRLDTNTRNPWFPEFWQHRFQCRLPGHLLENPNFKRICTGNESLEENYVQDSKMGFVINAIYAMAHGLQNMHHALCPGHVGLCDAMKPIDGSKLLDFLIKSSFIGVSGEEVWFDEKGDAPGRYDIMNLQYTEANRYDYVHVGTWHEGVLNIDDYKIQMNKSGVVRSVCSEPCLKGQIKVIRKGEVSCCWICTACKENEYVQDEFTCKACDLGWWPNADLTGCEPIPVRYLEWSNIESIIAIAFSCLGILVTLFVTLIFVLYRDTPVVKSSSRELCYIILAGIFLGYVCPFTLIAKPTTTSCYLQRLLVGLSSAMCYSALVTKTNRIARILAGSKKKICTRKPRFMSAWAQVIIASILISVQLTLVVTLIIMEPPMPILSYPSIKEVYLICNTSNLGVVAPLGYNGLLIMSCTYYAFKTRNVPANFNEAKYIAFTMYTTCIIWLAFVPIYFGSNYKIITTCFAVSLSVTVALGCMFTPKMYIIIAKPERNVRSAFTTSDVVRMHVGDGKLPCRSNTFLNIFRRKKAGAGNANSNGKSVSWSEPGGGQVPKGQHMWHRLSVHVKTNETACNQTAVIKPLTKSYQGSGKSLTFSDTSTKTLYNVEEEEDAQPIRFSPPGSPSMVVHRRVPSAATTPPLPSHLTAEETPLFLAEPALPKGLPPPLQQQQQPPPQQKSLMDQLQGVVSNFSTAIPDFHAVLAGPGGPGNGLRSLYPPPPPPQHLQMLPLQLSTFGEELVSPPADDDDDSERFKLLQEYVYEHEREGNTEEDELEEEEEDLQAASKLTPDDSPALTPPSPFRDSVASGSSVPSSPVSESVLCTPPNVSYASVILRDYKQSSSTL
Sequence of Metabotropic glutamate receptor 4 (Rattus norvegicus) (P31423 whole entry): as the sequence (P31423 whole entry) above
Sequence of Cytochrome P450 2C9 (P11712 whole entry): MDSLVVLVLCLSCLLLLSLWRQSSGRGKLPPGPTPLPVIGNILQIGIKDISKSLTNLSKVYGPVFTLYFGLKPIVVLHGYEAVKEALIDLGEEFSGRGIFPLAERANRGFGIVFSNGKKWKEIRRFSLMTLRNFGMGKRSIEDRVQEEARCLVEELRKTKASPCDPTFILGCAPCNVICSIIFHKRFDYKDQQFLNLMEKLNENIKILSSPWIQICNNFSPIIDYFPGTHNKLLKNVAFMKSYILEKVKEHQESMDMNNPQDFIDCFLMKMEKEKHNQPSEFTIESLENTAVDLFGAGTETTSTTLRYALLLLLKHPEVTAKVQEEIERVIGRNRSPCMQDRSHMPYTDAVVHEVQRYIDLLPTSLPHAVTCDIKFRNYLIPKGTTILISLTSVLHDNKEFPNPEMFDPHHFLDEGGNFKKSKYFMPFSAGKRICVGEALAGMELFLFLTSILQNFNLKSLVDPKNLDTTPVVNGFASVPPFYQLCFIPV
Sequence of Cytochrome P450 2D6 (P10635 whole entry): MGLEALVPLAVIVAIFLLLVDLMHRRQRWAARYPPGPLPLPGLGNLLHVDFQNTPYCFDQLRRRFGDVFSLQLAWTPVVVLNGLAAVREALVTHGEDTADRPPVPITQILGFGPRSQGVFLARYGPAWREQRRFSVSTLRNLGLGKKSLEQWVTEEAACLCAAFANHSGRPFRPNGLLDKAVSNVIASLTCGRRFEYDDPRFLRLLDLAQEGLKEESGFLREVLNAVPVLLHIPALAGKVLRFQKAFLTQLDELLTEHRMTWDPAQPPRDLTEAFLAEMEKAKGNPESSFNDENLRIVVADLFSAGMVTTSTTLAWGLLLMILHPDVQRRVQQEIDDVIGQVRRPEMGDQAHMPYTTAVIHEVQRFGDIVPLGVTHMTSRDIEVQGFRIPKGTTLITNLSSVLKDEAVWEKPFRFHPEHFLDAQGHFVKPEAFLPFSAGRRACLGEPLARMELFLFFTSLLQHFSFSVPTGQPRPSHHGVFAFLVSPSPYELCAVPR
Sequence of Metabotropic glutamate receptor 4 (Homo sapiens, UniProt Q14833) (Q14833 whole entry): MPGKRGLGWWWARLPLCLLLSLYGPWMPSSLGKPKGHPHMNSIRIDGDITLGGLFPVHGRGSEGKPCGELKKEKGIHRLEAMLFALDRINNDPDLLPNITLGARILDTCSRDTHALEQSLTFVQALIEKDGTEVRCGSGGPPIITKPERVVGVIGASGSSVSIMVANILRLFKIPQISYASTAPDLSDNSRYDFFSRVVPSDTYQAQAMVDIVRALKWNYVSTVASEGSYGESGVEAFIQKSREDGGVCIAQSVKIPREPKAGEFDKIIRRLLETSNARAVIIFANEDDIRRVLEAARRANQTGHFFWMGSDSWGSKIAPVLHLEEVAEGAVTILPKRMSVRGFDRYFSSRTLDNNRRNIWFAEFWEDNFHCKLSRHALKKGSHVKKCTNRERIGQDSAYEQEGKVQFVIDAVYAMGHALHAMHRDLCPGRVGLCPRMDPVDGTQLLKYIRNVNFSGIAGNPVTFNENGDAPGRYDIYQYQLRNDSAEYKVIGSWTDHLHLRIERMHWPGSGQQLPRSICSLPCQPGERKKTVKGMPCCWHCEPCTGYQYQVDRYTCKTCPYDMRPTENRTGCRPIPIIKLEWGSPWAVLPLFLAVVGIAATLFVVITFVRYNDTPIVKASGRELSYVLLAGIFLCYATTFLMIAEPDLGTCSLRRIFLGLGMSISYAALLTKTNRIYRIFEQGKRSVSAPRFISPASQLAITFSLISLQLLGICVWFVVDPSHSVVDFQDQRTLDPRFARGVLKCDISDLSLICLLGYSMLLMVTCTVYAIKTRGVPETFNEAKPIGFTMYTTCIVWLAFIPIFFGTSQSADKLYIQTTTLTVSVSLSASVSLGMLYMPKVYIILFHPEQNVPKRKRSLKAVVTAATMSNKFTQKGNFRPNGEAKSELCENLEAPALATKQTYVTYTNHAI

With `O=C(NC1CC(F)(F)C1)c1nsc2cc(Nc3n[nH]c4cccnc34)ccc12` the Activity [1] was “Active”, the inhibition [2] was 76% and the CLint scaled at 1 µM [3] was 1.14 L/h/kg. For the same compound, the concentration [4] was 1.12 µM, the Activity [5] was “inactive” and the Cp [6] was 0.284 µg/mL. It also gave an MRT [7] of 8.5 h, an EC50 [8] of 0.0501 µM and a CLint scaled at 1 µM [9] of 2.05 L/h/kg. It also gave a %max [10] of 76.8%, an IC50 [11] of over 30 µM and an IC50 [12] of over 30 µM. For the same compound, the fraction unbound at 4 h [13] was 0.024, the Drug uptake [14] was 107 ng/g and the Vd [15] was 1.6 L/kg. The Kp [16] was 0.4, the Papp A→B [17] was 29 nm/s and the Activity [18] was “inactive”. The concentration [19] was 0.252 µM and the EC50 [20] was 0.0827 µM.
